≈ marks a conversion by molar mass, not a printed value. One block for each molecule: values may come before it.
How the values were obtained:
Histamine H3 receptor [1] = target: T1, Histamine H3 receptor (Homo sapiens, UniProt Q9Y5N1); assay: Displacement of [3H]-RAMH from human histamine H3 receptor
Histamine H3 receptor [2] = target: T1, Histamine H3 receptor; assay: Inverse agonist activity at human recombinant histamine H3 receptor assessed as effect on [35S]GTPgammaS binding; assay type: functional
[3] = target: Histamine H1 receptor (Homo sapiens) (UniProt P35367); assay: Displacement of [3H]-mepyramine from human histamine H1 receptor; parameters: concentration or dose not given beside the values; conditions: concentration not given here
Histamine H1 receptor (Homo sapiens), sequence (P35367 whole entry): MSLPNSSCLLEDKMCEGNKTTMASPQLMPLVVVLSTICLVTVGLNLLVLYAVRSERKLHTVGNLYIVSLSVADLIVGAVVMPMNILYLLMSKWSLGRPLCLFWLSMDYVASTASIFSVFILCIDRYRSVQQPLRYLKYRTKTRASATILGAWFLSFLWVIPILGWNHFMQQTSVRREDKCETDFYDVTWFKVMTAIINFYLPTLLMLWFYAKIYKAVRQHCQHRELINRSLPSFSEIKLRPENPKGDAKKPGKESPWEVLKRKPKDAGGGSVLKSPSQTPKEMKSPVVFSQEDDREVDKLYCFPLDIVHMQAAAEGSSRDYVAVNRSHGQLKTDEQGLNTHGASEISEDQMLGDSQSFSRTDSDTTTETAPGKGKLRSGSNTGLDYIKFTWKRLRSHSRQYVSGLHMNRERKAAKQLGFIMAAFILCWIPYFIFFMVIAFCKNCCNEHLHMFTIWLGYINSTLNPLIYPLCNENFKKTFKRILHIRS
How it was run: (§1)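 Radioligand displacement assays, single determination (n = 1) each: [3H]-mepyramine at H1, [3H]-tiotidine at H2, [3H]-histamine at H4.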

[4] = target: Histamine H2 receptor (Homo sapiens) (UniProt P25021); assay: Displacement of [3H]-tiotidine from human histamine H2 receptor; parameters: concentration or dose not given beside the values; conditions: concentration not given here; how it was run: as §1
Histamine H2 receptor (Homo sapiens), sequence (P25021 whole entry): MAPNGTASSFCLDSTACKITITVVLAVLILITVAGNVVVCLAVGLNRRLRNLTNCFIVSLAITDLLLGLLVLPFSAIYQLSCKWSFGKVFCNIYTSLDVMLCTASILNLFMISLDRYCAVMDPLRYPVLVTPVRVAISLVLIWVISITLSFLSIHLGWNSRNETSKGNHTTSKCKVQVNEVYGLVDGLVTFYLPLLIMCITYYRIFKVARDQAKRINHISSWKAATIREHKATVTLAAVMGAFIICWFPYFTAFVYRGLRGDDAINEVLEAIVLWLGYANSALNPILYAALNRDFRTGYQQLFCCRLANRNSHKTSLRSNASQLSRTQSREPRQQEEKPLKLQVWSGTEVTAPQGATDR

[5] = target: Histamine H4 receptor (Homo sapiens) (UniProt Q9H3N8); assay: Displacement of [3H]-histamine from human histamine H4 receptor; parameters: concentration or dose not given beside the values; conditions: concentration not given here; how it was run: as §1
[6] = Aqueous solubility of the compound in 0.05 M phosphate buffer at pH 6.5; assay type: physicochemical
[7] = Lipophilicity, log D of the compound at pH 7.4; assay type: physicochemical; conditions: buffer
Cytochrome P450 3A4 = Cytochrome P450 3A4 (Homo sapiens, UniProt P08684); assay: Inhibition of CYP3A4; assay type: ADME
Cytochrome P450 3A4, sequence (P08684 whole entry): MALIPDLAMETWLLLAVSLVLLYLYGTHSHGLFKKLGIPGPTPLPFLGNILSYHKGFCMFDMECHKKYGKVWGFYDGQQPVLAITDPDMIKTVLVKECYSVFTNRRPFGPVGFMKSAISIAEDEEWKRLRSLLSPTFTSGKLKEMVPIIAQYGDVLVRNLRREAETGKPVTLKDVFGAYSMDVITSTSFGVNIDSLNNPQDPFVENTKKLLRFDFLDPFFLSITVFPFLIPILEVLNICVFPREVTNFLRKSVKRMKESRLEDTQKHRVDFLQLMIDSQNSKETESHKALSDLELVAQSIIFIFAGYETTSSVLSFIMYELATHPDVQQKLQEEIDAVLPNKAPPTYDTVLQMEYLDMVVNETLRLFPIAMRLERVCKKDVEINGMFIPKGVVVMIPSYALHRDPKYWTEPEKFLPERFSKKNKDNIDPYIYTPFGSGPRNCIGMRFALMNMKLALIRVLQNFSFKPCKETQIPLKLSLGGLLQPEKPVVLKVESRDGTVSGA

Cytochrome P450 2D6 = Cytochrome P450 2D6 (Homo sapiens, UniProt P10635); assay: Inhibition of CYP2D6; assay type: ADME
Cytochrome P450 2D6, sequence (P10635 whole entry): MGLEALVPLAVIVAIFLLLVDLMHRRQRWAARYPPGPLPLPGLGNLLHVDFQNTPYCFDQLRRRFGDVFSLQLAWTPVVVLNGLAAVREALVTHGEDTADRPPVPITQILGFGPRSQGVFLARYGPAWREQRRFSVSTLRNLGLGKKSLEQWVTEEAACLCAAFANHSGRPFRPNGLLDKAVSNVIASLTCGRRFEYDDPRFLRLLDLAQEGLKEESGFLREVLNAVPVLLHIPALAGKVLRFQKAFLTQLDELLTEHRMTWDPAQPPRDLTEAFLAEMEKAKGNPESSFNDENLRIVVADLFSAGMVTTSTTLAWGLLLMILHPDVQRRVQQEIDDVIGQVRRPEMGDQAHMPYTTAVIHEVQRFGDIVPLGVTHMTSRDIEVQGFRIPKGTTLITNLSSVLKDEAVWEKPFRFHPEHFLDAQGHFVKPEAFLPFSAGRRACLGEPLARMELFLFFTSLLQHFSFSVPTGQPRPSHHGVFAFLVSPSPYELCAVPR

Cytochrome P450 2C9 = Cytochrome P450 2C9 (Homo sapiens, UniProt P11712); assay: Inhibition of CYP2C9; assay type: ADME
Cytochrome P450 2C9, sequence (P11712 whole entry): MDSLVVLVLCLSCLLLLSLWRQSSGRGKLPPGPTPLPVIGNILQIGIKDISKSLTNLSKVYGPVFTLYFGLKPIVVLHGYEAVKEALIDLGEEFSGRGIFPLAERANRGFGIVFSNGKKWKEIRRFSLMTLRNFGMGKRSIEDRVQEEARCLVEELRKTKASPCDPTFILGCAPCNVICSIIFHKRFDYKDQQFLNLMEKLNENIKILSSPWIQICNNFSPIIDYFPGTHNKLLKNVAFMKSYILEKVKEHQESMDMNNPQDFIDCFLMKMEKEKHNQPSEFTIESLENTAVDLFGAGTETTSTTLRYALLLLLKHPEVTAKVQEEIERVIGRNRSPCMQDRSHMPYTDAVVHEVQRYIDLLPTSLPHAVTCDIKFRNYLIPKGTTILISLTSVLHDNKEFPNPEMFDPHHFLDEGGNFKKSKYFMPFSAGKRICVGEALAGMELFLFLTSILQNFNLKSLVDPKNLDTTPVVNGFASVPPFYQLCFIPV

[8] = Intrinsic clearance in human liver microsomes; assay type: ADME, Microsome
[9] = Intrinsic clearance in rat liver microsomes; assay type: ADME, Microsome

T1 sequence (Q9Y5N1 whole entry): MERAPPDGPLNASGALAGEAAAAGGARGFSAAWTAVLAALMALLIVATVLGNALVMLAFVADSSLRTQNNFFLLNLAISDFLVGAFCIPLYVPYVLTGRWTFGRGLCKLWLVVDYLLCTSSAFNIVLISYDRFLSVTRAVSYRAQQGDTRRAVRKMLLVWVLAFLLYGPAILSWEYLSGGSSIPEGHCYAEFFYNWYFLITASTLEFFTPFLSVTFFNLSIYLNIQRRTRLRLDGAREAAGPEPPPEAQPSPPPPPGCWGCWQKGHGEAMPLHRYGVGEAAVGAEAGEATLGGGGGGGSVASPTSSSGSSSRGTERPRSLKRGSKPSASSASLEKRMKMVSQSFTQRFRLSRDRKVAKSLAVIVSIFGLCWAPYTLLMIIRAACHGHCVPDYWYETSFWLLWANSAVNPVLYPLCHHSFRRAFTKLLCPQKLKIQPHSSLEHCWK

- Ki (Histamine H3 receptor [1]): 27 nM
- EC50 (Histamine H3 receptor [2]): 25 nM
- inhibition [3]: -6%
- inhibition [4]: -2%
- inhibition [5]: -6%
SMILES: CC(C)N1CCC(Oc2ccc3c(c2)cc2n3CCN(C(C)C)C2=O)CC1

- Ki (Histamine H3 receptor [1]): 25 nM
- EC50 (Histamine H3 receptor [2]): 38 nM
- inhibition [3]: 1%
- inhibition [5]: 6%
- solubility [6]: > 436 µg/mL
- logD [7]: -0.05
- IC50 (Cytochrome P450 3A4): > 50 µM
- IC50 (Cytochrome P450 2D6): 4 µM
- IC50 (Cytochrome P450 2C9): > 50 µM
- microsomal CLint [8]: 1 µL/min/mg
- microsomal CLint [9]: 70 µL/min/mg
SMILES: CC(C)N1CCC(Oc2ccc3c(c2)cc2n3CCNC2=O)CC1

- Ki (Histamine H3 receptor [1]): 6 nM
- EC50 (Histamine H3 receptor [2]): 14 nM
- inhibition [3]: -2%
- inhibition [4]: 26%
- inhibition [5]: 15%
- solubility [6]: > 455 µg/mL
- logD [7]: 0.23
- IC50 (Cytochrome P450 3A4): > 50 µM
- IC50 (Cytochrome P450 2D6): > 50 µM
- IC50 (Cytochrome P450 2C9): > 50 µM
- microsomal CLint [8]: 3 µL/min/mg
SMILES: CC(C)N1CCC(Oc2ccc3c(c2)cc2n3C[C@H](C)NC2=O)CC1

- Ki (Histamine H3 receptor [1]): 34 nM
- EC50 (Histamine H3 receptor [2]): 40 nM
- inhibition [3]: -1%
- inhibition [4]: -6%
- inhibition [5]: -4%
SMILES: CC(C)N1CCC(Oc2ccc3c(c2)cc2n3CCN(CC(F)(F)F)C2=O)CC1

- Ki (Histamine H3 receptor [1]): 9 nM
- EC50 (Histamine H3 receptor [2]): 46 nM
- inhibition [3]: 2%
- inhibition [4]: 13%
- inhibition [5]: 7%
- solubility [6]: 284 µg/mL (≈ 832 µM)
- logD [7]: 0.28
- IC50 (Cytochrome P450 3A4): > 50 µM
- IC50 (Cytochrome P450 2D6): > 50 µM
- IC50 (Cytochrome P450 2C9): > 50 µM
- microsomal CLint [8]: 7 µL/min/mg
- microsomal CLint [9]: 10 µL/min/mg
SMILES: CC(C)N1CCC(Oc2ccc3c(c2)cc2n3C[C@@H](C)NC2=O)CC1

- Ki (Histamine H3 receptor [1]): 31 nM
- EC50 (Histamine H3 receptor [2]): 48 nM
- inhibition [3]: -4%
- inhibition [4]: 11%
- inhibition [5]: 0%
- solubility [6]: > 455 µg/mL
- logD [7]: 0.13
- IC50 (Cytochrome P450 3A4): > 50 µM
- IC50 (Cytochrome P450 2D6): 15 µM
- IC50 (Cytochrome P450 2C9): > 50 µM
- microsomal CLint [8]: 1 µL/min/mg
- microsomal CLint [9]: 23 µL/min/mg
SMILES: CC(C)N1CCC(Oc2ccc3c(c2)cc2n3CCN(C)C2=O)CC1

- Ki (Histamine H3 receptor [1]): 9 nM
- EC50 (Histamine H3 receptor [2]): 28 nM
- inhibition [4]: 6%
- inhibition [5]: 7%
- solubility [6]: > 508 µg/mL
- logD [7]: 1.09
- IC50 (Cytochrome P450 3A4): > 50 µM
- IC50 (Cytochrome P450 2D6): > 50 µM
- IC50 (Cytochrome P450 2C9): > 50 µM
- microsomal CLint [8]: 14 µL/min/mg
- microsomal CLint [9]: 9 µL/min/mg
SMILES: CC(C)N1CCC(Oc2ccc3c(c2)cc2n3CCN(CC3CC3)C2=O)CC1

- EC50 (Histamine H3 receptor [2]): 36 nM
- inhibition [3]: 5%
- inhibition [4]: 15%
- inhibition [5]: -7%
SMILES: CC(C)N1CCC(Oc2ccc3c(c2)cc2n3CCCN(CC3CC3)C2=O)CC1

- Ki (Histamine H3 receptor [1]): 17 nM
- EC50 (Histamine H3 receptor [2]): 26 nM
- inhibition [3]: 3%
- inhibition [4]: 9%
- inhibition [5]: -3%
- solubility [6]: > 455 µg/mL
- logD [7]: 0.07
- IC50 (Cytochrome P450 3A4): > 50 µM
- IC50 (Cytochrome P450 2D6): > 50 µM
- IC50 (Cytochrome P450 2C9): > 50 µM
- microsomal CLint [9]: 28 µL/min/mg
SMILES: CC(C)N1CCC(Oc2ccc3c(c2)cc2n3CCCNC2=O)CC1

- Ki (Histamine H3 receptor [1]): 5 nM
- EC50 (Histamine H3 receptor [2]): 13 nM
- inhibition [3]: 3%
- inhibition [4]: 3%
- inhibition [5]: 3%
SMILES: CC(C)N1CCC(Oc2ccc3c(c2)cc2n3CCN(Cc3cccnc3)C2=O)CC1

- Ki (Histamine H3 receptor [1]): 6 nM
- EC50 (Histamine H3 receptor [2]): 14 nM
- inhibition [3]: 6%
- inhibition [4]: 4%
- inhibition [5]: -3%
SMILES: CC(C)N1CCC(Oc2ccc3c(c2)cc2n3CCN(Cc3ccccn3)C2=O)CC1

- Ki (Histamine H3 receptor [1]): 19 nM
- EC50 (Histamine H3 receptor [2]): 51 nM
- inhibition [4]: 6%
- inhibition [5]: 0%
SMILES: COCCN1CCn2c(cc3cc(OC4CCN(C(C)C)CC4)ccc32)C1=O

Continued, molecule first:

SMILES: CC(C)N1CCC(Oc2ccc3c(c2)cc2n3CCN(Cc3ccccc3F)C2=O)CC1
- Ki (Histamine H3 receptor [1]): 6 nM
- EC50 (Histamine H3 receptor [2]): 28 nM
- inhibition [3]: 16%
- inhibition [4]: 6%
- inhibition [5]: 1%

SMILES: C[C@H]1CC[C@H](C)N1CCCOc1ccc2c(c1)cc1n2CCNC1=O
- Ki (Histamine H3 receptor [1]): 11 nM
- EC50 (Histamine H3 receptor [2]): 24 nM
- inhibition [3]: 16%
- inhibition [4]: 17%
- inhibition [5]: 6%

SMILES: CC(C)N1CCC(Oc2ccc3c(c2)cc2n3CCN(Cc3ccncc3)C2=O)CC1
- Ki (Histamine H3 receptor [1]): 5 nM
- EC50 (Histamine H3 receptor [2]): 12 nM
- inhibition [3]: 4%
- inhibition [5]: 3%
- solubility [6]: > 456 µg/mL
- logD [7]: 0.64
- IC50 (Cytochrome P450 3A4): 6 µM
- IC50 (Cytochrome P450 2D6): > 50 µM
- IC50 (Cytochrome P450 2C9): > 50 µM
- microsomal CLint [8]: 8 µL/min/mg
- microsomal CLint [9]: 27 µL/min/mg

SMILES: CC(C)N1CCC(Oc2ccc3c(c2)cc(C(=O)N2CCC(F)(F)CC2)n3C(C)C)CC1
- Ki (Histamine H3 receptor [1]): 2 nM
- EC50 (Histamine H3 receptor [2]): 2 nM
- inhibition [3]: 9%
- inhibition [4]: -6%
- inhibition [5]: 7%
- solubility [6]: > 589 µg/mL
- logD [7]: 1.67
- IC50 (Cytochrome P450 3A4): > 50 µM
- IC50 (Cytochrome P450 2D6): 5 µM
- IC50 (Cytochrome P450 2C9): > 50 µM
- microsomal CLint [8]: 4 µL/min/mg
- microsomal CLint [9]: 12 µL/min/mg

SMILES: C[C@H]1CCCN1CCCOc1ccc2c(c1)cc1n2CCNC1=O
- Ki (Histamine H3 receptor [1]): 21 nM
- EC50 (Histamine H3 receptor [2]): 140 nM
- inhibition [3]: 11%
- inhibition [4]: 10%
- inhibition [5]: 4%

SMILES: CC(C)N1CCC(Oc2cc3cc4n(c3cc2Br)[C@@H](C)CNC4=O)CC1
- Ki (Histamine H3 receptor [1]): 4 nM
- EC50 (Histamine H3 receptor [2]): 4 nM
- inhibition [4]: 18%
- inhibition [5]: -10%
- solubility [6]: > 526 µg/mL
- logD [7]: 1.13
- IC50 (Cytochrome P450 3A4): > 50 µM
- IC50 (Cytochrome P450 2D6): > 50 µM
- IC50 (Cytochrome P450 2C9): > 50 µM
- microsomal CLint [8]: 1 µL/min/mg
- microsomal CLint [9]: 12 µL/min/mg

SMILES: C[C@@H]1CCCN1CCCOc1ccc2c(c1)cc1n2CCNC1=O
- Ki (Histamine H3 receptor [1]): 7 nM
- EC50 (Histamine H3 receptor [2]): 4 nM
- inhibition [3]: 13%
- inhibition [4]: 4%
- inhibition [5]: -4%
- solubility [6]: > 436 µg/mL
- logD [7]: 0.13
- IC50 (Cytochrome P450 3A4): > 50 µM
- IC50 (Cytochrome P450 2D6): > 50 µM
- IC50 (Cytochrome P450 2C9): > 50 µM
- microsomal CLint [9]: 37 µL/min/mg

SMILES: O=C1NCCn2c1cc1cc(OC3CCN(CC4CC4)CC3)ccc12
- Ki (Histamine H3 receptor [1]): 129 nM
- inhibition [3]: -4%
- inhibition [4]: 9%
- inhibition [5]: 3%

SMILES: CC(C)N1CCC(Oc2ccc3c(c2)cc2n3CCN(Cc3cccc(F)c3)C2=O)CC1
- Ki (Histamine H3 receptor [1]): 14 nM
- EC50 (Histamine H3 receptor [2]): 23 nM
- inhibition [3]: 24%
- inhibition [4]: 21%
- inhibition [5]: 4%

SMILES: CC(C)N1CCC(Oc2ccc3c(c2)cc2n3[C@H](C)CNC2=O)CC1
- Ki (Histamine H3 receptor [1]): 26 nM
- EC50 (Histamine H3 receptor [2]): 29 nM
- inhibition [3]: -4%
- inhibition [4]: 10%
- inhibition [5]: 9%
- solubility [6]: > 455 µg/mL
- logD [7]: 0.23
- IC50 (Cytochrome P450 3A4): > 50 µM
- IC50 (Cytochrome P450 2D6): 22 µM
- IC50 (Cytochrome P450 2C9): > 50 µM
- microsomal CLint [9]: 29 µL/min/mg

SMILES: CC(C)N1CCC(Oc2ccc3c(c2)cc2n3[C@@H](C)CNC2=O)CC1
- Ki (Histamine H3 receptor [1]): 42 nM
- EC50 (Histamine H3 receptor [2]): 94 nM
- inhibition [3]: 11%
- inhibition [4]: 9%
- inhibition [5]: 10%
- solubility [6]: 345 µg/mL (≈ 1010 µM)
- logD [7]: 0.28
- IC50 (Cytochrome P450 3A4): 26 µM
- IC50 (Cytochrome P450 2D6): > 50 µM
- IC50 (Cytochrome P450 2C9): > 50 µM
- microsomal CLint [8]: 4 µL/min/mg

SMILES: O=C1NCCn2c1cc1cc(OCCCN3CCCCC3)ccc12
- Ki (Histamine H3 receptor [1]): 18 nM
- EC50 (Histamine H3 receptor [2]): 74 nM
- inhibition [3]: 33%
- inhibition [4]: 45%
- inhibition [5]: 8%
